Experimental data from ChEMBL document CHEMBL2203168, “Amine linked flavonoid dimers as modulators for P-glycoprotein-based multidrug resistance: structure-activity relationship and mechanism of modulation” (J Med Chem, 2012).
In brackets after ≈: the same amount, converted by molar mass.

Key:
[1] = target: T1, ATP-dependent translocase ABCB1 (Homo sapiens, UniProt P08183); test: Inhibition of P-gp overexpressed in human MDA435/LCC6MDR cells assessed as accumulation of doxorubicin after 150 mins by fluorescence spectrophotometric analysis; type: cell-based; conditions: 2.5 h
T1 sequence (P08183 whole entry): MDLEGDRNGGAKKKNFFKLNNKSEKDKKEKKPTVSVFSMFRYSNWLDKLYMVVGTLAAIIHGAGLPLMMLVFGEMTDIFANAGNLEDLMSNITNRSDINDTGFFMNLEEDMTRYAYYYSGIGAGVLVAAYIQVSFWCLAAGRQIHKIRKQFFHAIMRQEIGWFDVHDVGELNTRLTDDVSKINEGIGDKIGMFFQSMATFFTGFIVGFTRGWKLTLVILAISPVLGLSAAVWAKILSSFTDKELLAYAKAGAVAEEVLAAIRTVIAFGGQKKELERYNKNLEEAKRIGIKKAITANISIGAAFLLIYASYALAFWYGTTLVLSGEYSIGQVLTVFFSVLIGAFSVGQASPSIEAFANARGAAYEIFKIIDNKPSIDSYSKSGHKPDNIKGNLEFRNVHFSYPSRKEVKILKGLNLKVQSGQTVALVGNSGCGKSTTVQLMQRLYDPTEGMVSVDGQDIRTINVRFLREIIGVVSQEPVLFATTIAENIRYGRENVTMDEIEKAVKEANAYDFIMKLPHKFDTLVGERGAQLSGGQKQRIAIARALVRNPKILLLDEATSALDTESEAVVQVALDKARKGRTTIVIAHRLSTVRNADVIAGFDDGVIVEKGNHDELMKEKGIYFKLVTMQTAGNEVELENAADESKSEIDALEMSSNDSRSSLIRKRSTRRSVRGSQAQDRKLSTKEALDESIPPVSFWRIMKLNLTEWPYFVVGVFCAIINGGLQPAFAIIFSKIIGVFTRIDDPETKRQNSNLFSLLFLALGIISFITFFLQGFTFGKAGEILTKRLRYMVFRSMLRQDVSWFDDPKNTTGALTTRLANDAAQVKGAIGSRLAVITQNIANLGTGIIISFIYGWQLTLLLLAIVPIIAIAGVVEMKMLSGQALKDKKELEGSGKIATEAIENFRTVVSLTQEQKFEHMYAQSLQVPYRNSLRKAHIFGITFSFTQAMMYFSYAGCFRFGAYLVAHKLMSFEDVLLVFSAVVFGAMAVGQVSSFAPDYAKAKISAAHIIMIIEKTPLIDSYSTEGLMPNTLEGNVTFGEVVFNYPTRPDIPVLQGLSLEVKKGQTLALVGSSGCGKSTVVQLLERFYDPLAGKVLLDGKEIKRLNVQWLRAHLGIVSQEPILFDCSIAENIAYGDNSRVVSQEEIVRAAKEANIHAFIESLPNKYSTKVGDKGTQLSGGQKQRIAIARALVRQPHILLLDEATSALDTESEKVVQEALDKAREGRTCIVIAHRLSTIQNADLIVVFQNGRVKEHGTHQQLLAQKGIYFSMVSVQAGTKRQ
In short: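 1 × 10⁶ LCC6MDR or LCC6 cells incubated with 20 μM DOX and graded modulator for 150 min at 37 °C, with 0.4% DMSO as negative control. Cells washed and lysed in 0.75 M HCl, 0.2% Triton X-100 in isopropanol. DOX fluorescence read at ex 460/em 610 nm. N = 2–5.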

[2] = Reversal of P-gp-mediated vincristine-resistance in human LCC6MDR cells after 5 days by MTS assay; type: cell-based; conditions: 120 h
[3] = Reversal of P-gp-mediated daunorubicin-resistance in human LCC6MDR cells after 5 days by MTS assay; type: cell-based; conditions: 120 h
Homo sapiens [4] = species on record: Homo sapiens; test: Inhibition of P-gp-mediated paclitaxel resistance in human LCC6MDR cells assessed as fold decrease in paclitaxel IC50 for cytotoxic activity at 1 uM after 5 days by MTS assay relative to parental cells; type: cell-based
[5] = Reversal of P-gp-mediated paclitaxel-resistance in human LCC6MDR cells after 5 days by MTS assay; type: cell-based; conditions: 120 h
[6] = target: Multidrug resistance-associated protein 1 (Homo sapiens, UniProt P33527); test: Inhibition of MRP1-mediated doxorubicin resistance in human 2008/MRP1 cells assessed as fold decrease in doxorubicin IC50 for cytotoxic activity at 0.5 uM after 5 days by MTS assay relative to parental cell; type: cell-based; conditions: 2008/mrp1, 120 h
Chain of Multidrug resistance-associated protein 1 (P33527 whole entry): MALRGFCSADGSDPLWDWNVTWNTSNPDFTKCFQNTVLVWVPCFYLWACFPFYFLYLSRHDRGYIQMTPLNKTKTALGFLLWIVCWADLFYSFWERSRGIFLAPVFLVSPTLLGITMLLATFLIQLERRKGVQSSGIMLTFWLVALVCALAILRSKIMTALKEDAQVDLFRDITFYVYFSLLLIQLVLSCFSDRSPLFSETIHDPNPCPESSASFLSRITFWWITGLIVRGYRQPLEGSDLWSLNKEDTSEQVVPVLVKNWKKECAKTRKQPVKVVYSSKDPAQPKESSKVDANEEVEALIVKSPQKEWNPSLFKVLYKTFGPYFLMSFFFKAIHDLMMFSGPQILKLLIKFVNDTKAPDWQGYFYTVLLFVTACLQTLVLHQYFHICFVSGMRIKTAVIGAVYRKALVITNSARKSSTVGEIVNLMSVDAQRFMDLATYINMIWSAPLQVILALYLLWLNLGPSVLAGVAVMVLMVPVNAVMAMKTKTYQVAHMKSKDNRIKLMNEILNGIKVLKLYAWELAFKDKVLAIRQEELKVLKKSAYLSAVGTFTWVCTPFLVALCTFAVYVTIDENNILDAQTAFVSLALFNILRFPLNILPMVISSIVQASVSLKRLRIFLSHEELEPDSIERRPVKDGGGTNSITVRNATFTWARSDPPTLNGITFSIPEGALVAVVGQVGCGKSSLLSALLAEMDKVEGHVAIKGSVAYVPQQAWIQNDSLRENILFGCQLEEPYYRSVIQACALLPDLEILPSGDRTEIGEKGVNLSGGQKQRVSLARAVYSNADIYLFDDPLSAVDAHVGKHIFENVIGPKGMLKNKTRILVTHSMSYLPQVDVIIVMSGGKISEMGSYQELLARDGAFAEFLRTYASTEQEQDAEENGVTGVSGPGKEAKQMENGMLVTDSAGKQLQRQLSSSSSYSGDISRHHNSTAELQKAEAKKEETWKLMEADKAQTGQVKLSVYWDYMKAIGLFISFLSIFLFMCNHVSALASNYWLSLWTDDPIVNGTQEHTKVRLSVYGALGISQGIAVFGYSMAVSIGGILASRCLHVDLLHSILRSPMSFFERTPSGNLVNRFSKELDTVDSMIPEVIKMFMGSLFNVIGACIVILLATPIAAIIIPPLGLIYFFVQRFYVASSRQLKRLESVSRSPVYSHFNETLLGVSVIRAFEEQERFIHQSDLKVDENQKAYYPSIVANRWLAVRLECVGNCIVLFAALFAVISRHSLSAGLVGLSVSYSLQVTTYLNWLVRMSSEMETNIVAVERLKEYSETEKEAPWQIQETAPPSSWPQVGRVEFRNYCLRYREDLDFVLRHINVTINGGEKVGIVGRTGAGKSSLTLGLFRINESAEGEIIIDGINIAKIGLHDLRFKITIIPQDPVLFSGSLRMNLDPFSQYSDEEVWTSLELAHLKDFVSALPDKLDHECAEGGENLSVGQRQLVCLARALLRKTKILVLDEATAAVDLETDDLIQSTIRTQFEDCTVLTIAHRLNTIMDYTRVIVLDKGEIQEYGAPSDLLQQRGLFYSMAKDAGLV

Homo sapiens [7] = species on record: Homo sapiens; test: Inhibition of P-gp-mediated paclitaxel resistance in human LCC6MDR cells assessed as fold decrease in paclitaxel IC50 for cytotoxic activity at 0.5 uM after 5 days by MTS assay relative to parental cells; type: cell-based
[8] = Reversal of P-gp-mediated vinblastin-resistance in human LCC6MDR cells after 5 days by MTS assay; type: cell-based; conditions: 120 h
[9] = target: T1, ATP-dependent translocase ABCB1; test: Competitive inhibition of P-gp overexpressed in human MDA435/LCC6MDR cells assessed as accumulation of doxorubicin by Dixon plot analysis; type: cell-based
MDR = test: Cytotoxicity against human MDA435/LCC6MDR cells expressing MDR after 72 hrs; type: functional, cell-based
In short: (§1)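 Cells seeded at 1 × 10⁴ per well in supplemented DMEM and given graded doses of dimer for 72 h at 37 °C, 5% CO₂. Survival measured and IC50 derived. N = 1–3 independent experiments, mean ± SEM.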

[10] = Cytotoxicity against human LCC-6 cells after 72 hrs; type: functional, cell-based; conditions: LCC-6, 72 h; in short: as §1
[11] = Reversal of P-gp-mediated mitoxantrone-resistance in human LCC6MDR cells after 5 days by MTS assay; type: cell-based; conditions: 120 h
L929 = test: Cytotoxicity against mouse L929 cells after 72 hrs; type: cell-based; conditions: L929, 72 h; in short: as §1
Homo sapiens [12] = species on record: Homo sapiens; test: Reduction in P-gp-mediated drug uptake in human MDA435/LCC6MDR cells at 100 uM for 120 mins by HPLC analysis relative to parental cells; type: cell-based
In short: (§2)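 7.5 × 10⁶ LCC6 or LCC6MDR cells in 5 mL DMEM incubated with compound at 10 or 100 μM for 120 min at 37 °C. Cells washed, lysed by freeze–thaw in acetonitrile with 20% formic acid, and processed. Compound quantified by normal-phase HPLC-UV at 315 nm against a chloroform calibration curve of 0.25–25 μg/mL. N = 1–2.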

[13] = target: T2, Broad substrate specificity ATP-binding cassette transporter ABCG2 (Homo sapiens, UniProt Q9UNQ0); test: Inhibition of BCRP-mediated topotecan resistance in human HEK293/R2 cells assessed as fold decrease in topotecan IC50 for cytotoxic activity at 0.5 uM after 5 days by MTS assay relative to parental cell; type: cell-based; conditions: hek293/r2, 120 h
T2 sequence (Q9UNQ0 whole entry): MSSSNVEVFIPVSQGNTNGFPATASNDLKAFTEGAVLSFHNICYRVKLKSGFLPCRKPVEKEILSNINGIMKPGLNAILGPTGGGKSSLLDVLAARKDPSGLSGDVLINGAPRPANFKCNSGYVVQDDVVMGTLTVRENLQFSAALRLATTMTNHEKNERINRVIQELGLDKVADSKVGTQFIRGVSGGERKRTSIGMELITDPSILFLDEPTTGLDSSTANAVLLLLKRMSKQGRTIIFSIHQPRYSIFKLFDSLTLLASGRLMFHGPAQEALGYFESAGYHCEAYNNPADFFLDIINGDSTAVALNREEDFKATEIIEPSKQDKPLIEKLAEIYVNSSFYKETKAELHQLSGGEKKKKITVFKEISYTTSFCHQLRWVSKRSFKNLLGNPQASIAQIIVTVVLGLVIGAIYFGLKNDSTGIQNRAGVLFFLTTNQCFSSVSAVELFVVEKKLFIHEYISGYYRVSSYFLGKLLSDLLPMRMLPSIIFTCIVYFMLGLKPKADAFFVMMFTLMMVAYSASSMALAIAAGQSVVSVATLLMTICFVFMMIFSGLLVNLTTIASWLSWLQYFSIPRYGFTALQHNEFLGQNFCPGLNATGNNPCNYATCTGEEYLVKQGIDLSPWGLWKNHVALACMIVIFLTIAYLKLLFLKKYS
In short: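 Viability read by MTS. Topotecan IC50 taken from dose-response curves. Fold change = IC50 without modulator / IC50 with modulator. Parental HEK293/pcDNA3.1 tested for reference. N = 2−4 independent experiments, mean ± SEM.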

[14] = Reversal of P-gp-mediated doxorubicin-resistance in human LCC6MDR cells after 5 days by MTS assay; type: cell-based; conditions: 120 h
P-gp (ABCB1) = P-gp (ABCB1) (Homo sapiens, UniProt P08183); test: Increase in human P-gp ATPase activity at 200 uM by luciferase assay relative to basal level; conditions: read-out: FC
Chain of P-gp (ABCB1) (P08183 whole entry): as the sequence (P08183 whole entry) above
In short: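 Human P-gp membrane fraction (about 25 μg) incubated with compound at 200 μM, 0.5% DMSO basal or 100 μM vanadate. Reaction started with 5 mM MgATP, 1 h at 37 °C. Remaining ATP read by luciferase luminescence after 20 min at room temperature. Activity normalized to basal and given as stimulation fold. N = 2.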

[15] = target: T1, ATP-dependent translocase ABCB1; test: Competitive inhibition of P-gp overexpressed in human MDA435/LCC6MDR cells assessed as accumulation of doxorubicin by Lineweaver-Burk plot analysis; type: cell-based
[16] = Therapeutic index, ratio of IC50 for L929 cells to EC50 for reversing paclitaxel resistance in human MDA435/LCC6MDR cells; type: cell-based; conditions: L929 cells (IC50) and MDA435/LCC6MDR cells (EC50)
Homo sapiens [17] = species on record: Homo sapiens; test: Reduction in P-gp-mediated drug uptake in human MDA435/LCC6MDR cells at 10 uM for 120 mins by HPLC analysis relative to parental cells; type: cell-based; in short: as §2

SMILES | MIC [1] [µM] | inhibition (INH) [1] | Ratio (Homo sapiens [4]) | EC50 [5] [nM] | Ratio (Homo sapiens [7]) | IC50 (MDR) [nM] | IC50 [10] [nM] | IC50 (L929) [nM] | selectivity ratio [16] | other results
O=c1cc(-c2ccc(OCCOCCN(CCOCCOc3ccc(-c4cc(=O)c5ccccc5o4)cc3)Cc3ccccc3)cc2)oc2ccccc12 | 0.5 (≈ 0.362 µg/mL) | Dose-dependent effect | 139 | 148 | 58.9 | > 63000 | > 75000 | 85000 | 574 | EC50 [2]: 179 nM; EC50 [3]: 95 nM; Ratio [6]: 2.1; EC50 [8]: 173 nM; Ki [9]: 280 nM; EC50 [11]: 90 nM; fold change (FC) (Homo sapiens [12]): 2.1; Ratio [13]: 3.8; EC50 [14]: 131 nM; fold induction at 200 µM (P-gp (ABCB1)): 2.7; Ki [15]: 340 nM; fold change (FC) (Homo sapiens [17]): 1.7
CCN(CCOCCOc1ccc(-c2cc(=O)c3ccccc3o2)cc1)CCOCCOc1ccc(-c2cc(=O)c3ccccc3o2)cc1 |  |  | 95.7 | 200 | 26.9 | 17300 | 10300 | 6900 | 34.5 | 
COc1ccc(CCN(C)CCCC(C#N)(c2ccc(OC)c(OC)c2)C(C)C)cc1OC (stereo not given) | 8 (≈ 3.64 µg/mL) | Dose-dependent effect |  |  |  |  |  |  |  | 
